Shown are actives, neighbours in structure and some others; about 3.9% of the full set was active somewhere.
SF1 activator: activators of human nuclear receptor SF-1; Q13285; CHO-K1 Gal4-SF-1 LBD luciferase reporter; % increase over DMSO SF-1-specific signal; activation, % at 10 µM; 1.9% of 65,000 active; AID 522;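 active = activation above the mean activation of all tested compounds plus 3 SD, cut at about 50% in these data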
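Material: Transient Gal4-SF-1 LBD reporter, CHO-K1 | Input: 4,000 cells/well | Dosing: One dose, 10 µM compound, 1% DMSO | Incubation: 20 h compound treatment, 37 °C | Detection: SteadyLite luciferase luminescence | Evaluation: Percent activation relative to DMSO median and mock-transfected background | Benchmarks: DMSO-treated SF-1-transfected cells as negative, DMSO-treated mock-transfected cells lacking SF-1 as background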
RORA act: RORA (human) activation; AID 560; 1.5% of 65,000 active; P35398; CHO-K1 Gal4-RORA LBD luciferase reporter, luminescence; percent increase over mock-subtracted basal signal; activation, % at 10 µM;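 active = activation above the mean of all tested compounds plus 3 SD, cut at about 49% in these data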;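 note: 0% = DMSO-treated RORA cells and 100% = added signal equal to DMSO minus mock-transfected cells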
Target sequence (P35398 whole entry, looked up, the tested form may be a part): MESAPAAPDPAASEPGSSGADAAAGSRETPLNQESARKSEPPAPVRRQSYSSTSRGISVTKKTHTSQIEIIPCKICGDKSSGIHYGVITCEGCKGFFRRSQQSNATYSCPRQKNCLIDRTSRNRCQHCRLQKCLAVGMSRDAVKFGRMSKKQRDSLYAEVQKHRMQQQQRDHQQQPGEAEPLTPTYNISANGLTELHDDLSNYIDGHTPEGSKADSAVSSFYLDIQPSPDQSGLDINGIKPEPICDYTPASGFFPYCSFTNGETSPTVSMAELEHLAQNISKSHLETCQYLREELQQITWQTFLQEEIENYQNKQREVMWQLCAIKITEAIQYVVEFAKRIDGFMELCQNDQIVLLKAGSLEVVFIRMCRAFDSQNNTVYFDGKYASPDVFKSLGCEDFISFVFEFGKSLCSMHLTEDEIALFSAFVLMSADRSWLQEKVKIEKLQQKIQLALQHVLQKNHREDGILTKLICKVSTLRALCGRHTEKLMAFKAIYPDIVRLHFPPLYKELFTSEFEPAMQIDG
Jurkat viability: cytotoxicity toward Jurkat cells. Jurkat E6.1 viability, ATP luminescence, 48 h. inhibition, % at 4 µM. 1.2% of 56,000 active;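 active = inhibition above the mean inhibition of all tested compounds plus 3 SD, cut at about 28% in these data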
HEK293 NFkB inh: lowers PMA/ionomycin-induced NF-kB signal in HEK293 cells. HEK-293 NF-kB luciferase reporter, luminescence. inhibition, % at 3 µM. 0.21% of 62,000 active. AID 465;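 active = inhibition above the mean of all tested compounds plus 3 SD, cut at about 40% in these data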;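 note: 0% = stimulated DMSO wells and 100% = 10 µM reference inhibitor 5653914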
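Material: HEK-293 cells with stable firefly luciferase reporter driven by four HIV NF-kB elements / Also added: PMA plus ionomycin mix as NF-kB-activating stimulus / Compound dosing: 3 µM once, 0.30% DMSO / Times: 1 h pretreatment, 16 h stimulation, 37 °C / Signal: luminescence / Evaluation: per-plate % inhibition versus controls / Benchmarks: DMSO and 10 µM reference inhibitor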
* hit, by the source's call; . = no result shown.

SMILES | SF1 activator | RORA act | Jurkat viability | HEK293 NFkB inh
COc1ccc(OCCSc2ncccn2)cc1 | 56* | 14 | 6 | -46
O=c1cc(Nc2ccc3c(c2)OCCO3)[nH]c(=O)n1-c1ccc(Cl)cc1 | 40 | 50* | 10 | 3
O=C(NC1CCCc2ccccc21)C1CCN(C(=O)c2sccc2-n2cccc2)CC1 (stereo unspecified) | -17 | -7 | -7 | 10
OC1CCCCC1Sc1nc2ccccc2s1 (stereo unspecified) | 59* | 30 | 0 | -4
c1ccc(-c2nc(-c3ccncc3)no2)cc1 | 21 | 32 | -2 | -23
CCOC(=O)Cn1nnnc1CN(Cc1ccccc1)Cc1cc2cc(CC)ccc2[nH]c1=O | 20 | 58* | 8 | 2
CC(C)OC(=O)c1c(NC(=O)c2cccs2)sc2c1CCCC2 | -8 | 8 | -4 | 11
CCc1nnc(NC(=O)CSc2nc3c(cc2C#N)CCCC3)s1 | 78* | 48 | -5 | -26
Cn1c(=O)c2c(nc(NCCO)n2CCc2ccccc2)n(C)c1=O | -8 | -17 | 32* | 19
COc1ccccc1-c1cc(C(F)(F)F)nc(S(=O)(=O)CCCC(=O)N2CCCCC2C)n1 (stereo unspecified) | -44 | -40 | 58* | 25
COc1ccc(OC)c(N2C(=O)CC(C(C)c3ccccc3)C2=O)c1 (stereo unspecified) | 12 | -13 | 1 | 28
C/C(=N\n1nnnc1Nc1ccccc1)c1ccc(N)cc1 | -2 | 30 | -4 | 10
COC(=O)c1ccc(/C(O)=C(\C#N)c2nc3ccccc3s2)cc1 | 84* | 19 | 1 | -51
CC(=O)OC(/C(O)=C(\C#N)c1nc2ccccc2[nH]1)c1ccccc1 (stereo unspecified) | 0 | -16 | -1 | -2
Nn1c(SCC(=O)Nc2ccccc2F)nnc1-c1cccnc1 | 6 | -10 | -1 | 0
CC1(C)CC(=O)C(C=NCCCn2ccnc2)=C(O)C1 | -11 | -9 | -1 | 0
c1ccc(-c2cnc(CSc3nnc4ccccn34)o2)cc1 | 71* | 17 | -2 | -14
O=C(Nc1ccc2c(c1)OCO2)c1cccc(F)c1 | 21 | 52* | 4 | -1
COc1cc(C)c(Br)cc1S(=O)(=O)N1CCCC1 | -6 | -14 | 3 | 18
CC1(C)C=C(c2ccc(O)cc2)CC(C)(C)N1 | -2 | -11 | 4 | 2
Cc1ccc(S(=O)(=O)NCCSc2nnnn2-c2cc(C)ccc2C)cc1 | 15 | -4 | 2 | 16
O=C(Nc1cccc(C(F)(F)F)c1)C1CCCN(c2ncccn2)C1 (stereo unspecified) | 11 | 11 | 0 | 18
Cc1nc(NC(=O)CSc2nnnn2Cc2ccccc2)sc1C | 4 | 26 | -5 | 8
CCCCOC(=O)c1ccc(NC(=O)C(CCS(C)(=O)=O)NC(C)=O)cc1 (stereo unspecified) | 10 | -15 | -6 | 3
COC(=O)c1ccccc1S(=O)(=O)Nc1ccc(OC)nc1 | -4 | -4 | -2 | 17
SMILES | SF1 activator | RORA act | Jurkat viability | HEK293 NFkB inh
CCCc1cc(C(=O)Nc2cc(Br)ccc2O)no1 | 11 | -9 | 46* | 2
Cc1cc(C(=O)CSc2nnnn2-c2ccccc2)c(C)n1CC1CCCO1 (stereo unspecified) | 68* | 45 | -5 | -35
c1ccc(NC2=Nc3ccccc3CS2)cc1 | 24 | 89* | -5 | -24
CCCCN(CC)S(=O)(=O)c1ccc(C(=O)Nc2nnc(-c3cccs3)o2)cc1 | -20 | -10 | 101* | 36
Nc1ccc2nc(-c3ccc(Cl)cc3)[nH]c2c1 | 64* | 82* | 31 | -4
CCOC(=O)c1c(C)nn(Cc2cccc(Cl)c2)c1N | 1 | 7 | -2 | 8
CCCC(=O)Nc1nc(-c2ccc3c(c2)OCCO3)cs1 | 61* | 63* | -5 | -39
C(=C\c1ccccc1)/CSc1nnc(-c2ccccn2)n1Cc1ccco1 | 8 | 33 | 86* | 25
Cn1nnc(NC(=O)COc2ccc(C3CCCCC3)cc2)n1 | 18 | -2 | 4 | 2
COc1ccccc1N1CCN(Cc2cc(Br)c(O)c3ncccc23)CC1 | -31 | 5 | 61* | 7
C=CCOC(=O)c1[nH]c2c(c1C)C(=O)CC(c1ccco1)C2 (stereo unspecified) | -25 | -32 | 100* | 32
O=C(Nc1nc(-c2nc3ccccc3s2)cs1)c1ccco1 | 27 | 33 | 4 | -2
Cc1csc2nc(CNC(=O)c3ccco3)cn12 | 52* | 42 | -4 | -2
CCOC(=O)N1CCN(C(=O)CCCOc2ccccc2)CC1 | 75* | 38 | 0 | -19
O=C(c1cc2ccccc2o1)c1nc2c(n1O)CCCCC2 | 44 | 56* | 2 | -16
CCc1ccc(CNc2ccc3c(c2)ncn3C)cc1 | 70* | 61* | 5 | -22
COc1ccc(N2CCN(CCCNS(=O)(=O)c3c(C)noc3/C=C/N(C)C)CC2)cc1 | 9 | -8 | 10 | 14
COC(=O)C1=C(C)N2C(=O)CSC2=NC1c1ccc2c(c1)OCO2 (stereo unspecified) | 7 | 5 | -1 | 4
CCCCNc1nc2c(c(=O)n(C)c(=O)n2C)n1CCC | -29 | 21 | 7 | 1
CCOc1cc(C#N)c(NC(=O)c2ccco2)cc1OCC | 1 | 38 | 79* | 15
Oc1c(CN2CCN(c3ccccn3)CC2)cc(Cl)c2cccnc12 | -67 | -60 | 45* | 21
COc1ccc(-n2nnnc2-c2cccc(OC)c2)cc1 | 13 | 2 | 78* | 21
COC(=O)c1ccccc1NC(=O)Cn1c(-c2nonc2N)nc2ccccc21 | -42 | -22 | 61* | 34
CC1(C)CC(=O)C(C=Nc2ccccc2C(=O)O)=C(O)C1 | -11 | -15 | 2 | 8
COc1cccc(C(=O)Nc2ccc(C(=O)O)cc2)c1 | -8 | -24 | -4 | 10
SMILES | SF1 activator | RORA act | Jurkat viability | HEK293 NFkB inh
COc1cc2c(cc1NC(=O)C1CCCO1)oc1ccccc12 (stereo unspecified) | 78* | 58* | -4 | -26
CC(=O)C1=C(C)Nc2ncnn2C1c1ccc(Cl)cc1 (stereo unspecified) | 1 | -6 | -1 | 6
COc1cccc(OCc2nnc(SCC(=O)OCc3ccccc3)o2)c1 | 7 | 49* | -3 | -1
O=C(Nc1nc(-c2ccc3c(c2)OCO3)cs1)C1CC1 | 51* | 72* | -4 | -18
C=CCn1c(COc2ccc(Cl)cc2)nnc1SCC(=O)N1CC(=O)Nc2ccccc21 | 8 | -15 | 6 | 9
CC1=C(C(=O)OC2CCCC2)C(c2ccc(C)o2)C2=C(CC(c3cccs3)CC2=O)N1 (stereo unspecified) | 26 | 4 | 8 | -2
Cc1cnn(C(=S)NCCc2ccccc2)c1 | 53* | 27 | -5 | -5
O=C(c1cnn(-c2ccccc2)c1-n1cccc1)N1CCN(C2CCCCC2)CC1 | -6 | 21 | 3 | 8
CCN1C(=O)C(C)S/C1=N\S(=O)(=O)c1ccc(Cl)s1 (stereo unspecified) | -3 | -4 | -2 | -8
CCOC(=O)c1[nH]c2ccc(OC)cc2c1NC(=O)CCN1CCCC(C)C1 (stereo unspecified) | -10 | -12 | . | .
Fc1ccc(-c2nc3nc4ccccc4nc3n2Cc2ccco2)cc1 | 37 | 45 | 5 | -26
Cc1ccc(NC(=O)c2cc(C)on2)cc1 | 60* | 30 | -6 | -26
O=S(=O)(Nc1cccc2ncccc12)c1cccs1 | -96 | -50 | 76* | 11
CCOC(=O)c1sc(NC(=O)c2ccc(S(=O)(=O)N3CCOCC3)cc2)cc1C | -10 | -16 | 11 | 18
COc1ccccc1C(=O)Nc1ccc(N2CCN(S(C)(=O)=O)CC2)cc1 | 34 | 41 | -1 | 4

High-throughput results: PubChem BioAssay, The Scripps Research Institute Molecular Screening Center
